Data as given in PubChem BioAssay.
Active and inactive are the calls of the source.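 Rule for the calls, unless noted: active = inhibition at or above 50% at 10 µM; inactive = inhibition below 50%.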

Legend:
[1] = inhibitors of TNFa-induced NFkB p65 translocation, primary screen, imaging, HUVEC, MLSMR starter and 10KST1 sets (AID 438;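 active = inhibition above 20% together with a positive visual image hit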;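 note: compound added about 3h40 before a 20 min TNFalpha stimulation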;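 for inhibition: signal is the nuclear over cytoplasmic p65 intensity ratio per well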); details: HUVEC TNFa-induced p65 nuclear translocation; cell count: measured here: nuclei count (cytotoxicity indicator), at 2.08 µM; inhibition: at 2 µM, stronger effect = higher value, 0% TNFa-plus-vehicle, 100% no-TNFa wells
[2] = inhibitors of mutant huntingtin aggregation, primary screen, imaging, exon1htt(103Q)mCFP cells, high-content imaging (AID 483;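 active = visual image review flags a hit and inhibition of aggregation exceeds 20%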;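 note: compound exposure lasted 3 days before fixation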;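 for nuclei count: percent of the per-plate median nuclei count of sample wells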); details: exon1htt(103Q)mCFP cell line, aggregate imaging, at 2 µM; inhibition of aggregation: stronger effect = higher value; nuclei count: measured here: cell count, toxicity
[3] = inhibitors of E-selectin induction by TNFa, primary screen, imaging, HUVEC, immunofluorescence, MLSMR starter and 10KST1 sets (AID 487;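 active = visually confirmed hit in the image check and inhibition above 20%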;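 for inhibition: signal is fraction of cell area covered by stained E-selectin grains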;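 for nuclei count: 100% = median nuclei count of all wells on the same plate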); details: HUVEC TNFalpha-induced E-selectin immunofluorescence imaging, at 2 µM; inhibition: stronger effect = higher value; nuclei count: measured here: cell number, toxicity
[4] = target: Voltage-gated potassium channel subunit beta-2 (Rattus norvegicus) (UniProt P62483); experiment: KvBeta enzyme negative modulators, primary screen, biochemical, NADPH fluorescence (AID 622;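 active = fluorescence slope higher than the sample average by over 3 SD, cut at about -0.22 in these data, passing the limit was not always enough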;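 note: slope of raw intensity against log time taken from 70 to 1610 s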); details: recombinant KvBeta, 4-cyanobenzaldehyde reduction, at 10 µM, stronger effect = higher value
Voltage-gated potassium channel subunit beta-2 (Rattus norvegicus), sequence (P62483 whole entry, looked up): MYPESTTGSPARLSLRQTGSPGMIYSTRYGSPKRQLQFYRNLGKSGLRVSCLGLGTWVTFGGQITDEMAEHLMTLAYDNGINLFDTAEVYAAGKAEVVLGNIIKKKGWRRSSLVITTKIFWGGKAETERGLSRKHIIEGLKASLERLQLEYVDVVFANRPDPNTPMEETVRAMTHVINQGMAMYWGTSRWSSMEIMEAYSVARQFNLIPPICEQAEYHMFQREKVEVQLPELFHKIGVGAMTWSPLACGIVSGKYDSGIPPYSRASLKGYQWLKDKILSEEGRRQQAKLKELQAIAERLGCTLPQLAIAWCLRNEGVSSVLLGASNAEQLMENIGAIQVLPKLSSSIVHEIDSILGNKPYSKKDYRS

[5] = target: Voltage-gated potassium channel subunit beta-2 (Rattus norvegicus) (UniProt P62483); experiment: KvBeta positive modulators, primary screen, biochemical, NADPH fluorescence (AID 623;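 active = NADPH fluorescence slope more negative than the mean of all samples by about 3 SD, 99.7% confidence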;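 note: fluorescence intensity change per second fitted from 20 to 320 s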); details: Recombinant KvBeta, NADPH fluorescence decrease slope, 10 min; at 10 µM; stronger effect = lower value
[6] = target: Alpha-2C adrenergic receptor (Homo sapiens) (UniProt P18825); experiment: modulators of alpha2C/GIRK thallium flux, primary screen, cell-based, HEK293 alpha2C/GIRK1/2 (AID 624;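 active = fluorescence slope after compound addition differing from the mean of all screened samples at 99.7% confidence, in either direction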;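 note: slope of fluorescence ratio to pre-addition baseline per second over 15 to 24 s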); details: thallium flux BTC fluorescence, at 10 µM, actives lie on both sides
Alpha-2C adrenergic receptor (Homo sapiens), sequence (P18825 whole entry, looked up): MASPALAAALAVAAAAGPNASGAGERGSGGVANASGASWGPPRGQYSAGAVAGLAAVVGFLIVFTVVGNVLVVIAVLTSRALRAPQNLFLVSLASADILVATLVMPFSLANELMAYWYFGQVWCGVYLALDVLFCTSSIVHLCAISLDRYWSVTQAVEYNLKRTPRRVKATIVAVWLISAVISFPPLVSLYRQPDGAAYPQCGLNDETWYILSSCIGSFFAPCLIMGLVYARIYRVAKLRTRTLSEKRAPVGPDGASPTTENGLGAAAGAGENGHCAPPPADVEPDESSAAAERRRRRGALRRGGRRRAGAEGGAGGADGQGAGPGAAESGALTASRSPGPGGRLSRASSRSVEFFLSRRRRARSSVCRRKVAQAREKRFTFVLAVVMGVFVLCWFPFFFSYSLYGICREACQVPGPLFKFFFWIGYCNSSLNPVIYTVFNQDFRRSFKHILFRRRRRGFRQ

[7] = inhibitors of Sendai virus-induced IRF3 signaling, primary screen, TLR/RLR signaling modifier project, cell-based, Sendai virus stimulus, luciferase, 10K MLSCN set (AID 602276); details: HEK293 RL24 IRF3 luciferase reporter, at 10 µM, stronger effect = higher value;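 note: firefly luciferase from ISG56 promoter only with Renilla not read in this screen; 0% = Sendai virus plus DMSO and 100% = medium plus DMSO without virus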
[8] = inhibitors of poly I:C-induced TLR3 signaling, primary screen, cell-based, poly I:C stimulus, luciferase, 10K MLSCN set (AID 602277;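 active = inhibition of the reporter signal at or above 50%; inactive = inhibition below 50%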); details: HEK293-TLR3 RL24 IRF3 luciferase reporter, at 10 µM, stronger effect = higher value
[9] = inhibitors of larval lipid processing in zebrafish, primary screen, whole organism, PED6 fluorescence, gall bladder and intestine (AID 686;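 active = a full or partial loss of lipid-probe fluorescence in the fish gall bladder, intestine or both, judged by eye; inactive = no fluorescence loss, or compound toxic to the fish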;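 note: larvae 5 to 7 days old with five fish per well; signal comes from phospholipase A2 cleavage of quenched PED6 carried via bile; overnight exposure to compound and PED6 before scoring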); details: Zebrafish larvae PED6 lipid processing, fluorescence scoring; screened at 20 µM (by protocol)
Method in brief: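 system = live zebrafish larvae aged 5-7 days, whole organism | probe or stimulus = ingested quenched lipid PED6 at 100 nM | doses = 20 µM single dose | timing = overnight exposure | detection = fluorescence microscopy with visual scoring of gall bladder and intestine | read-out = visual per-well fluorescence inhibition score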

For `COc1ccccc1C(=O)N1CCN(CCc2ccccc2)CC1`, the cell count [1] was 341, the inhibition [1] was 3.2% (inactive) and the inhibition of aggregation [2] was -5.8% (inactive). For the same compound, the nuclei count [2] was 100%, the inhibition [3] was 6% (inactive) and the nuclei count [3] was 104%. The fluorescence slope [4] was -0.385 (inactive), the NADPH fluorescence slope [5] was 1.9e-05 (inactive) and the slope [6] was 0.00331 (inactive). The inhibition [7] was 8.51% (inactive) and the inhibition [8] was 0.325% (inactive).
In the case of `O=C(Nc1ccccc1C(=O)N1CCOCC1)c1cccc(S(=O)(=O)N2CCCC2)c1`, the cell count [1] is reported as 440, the inhibition [1] is reported as -5.3% (inactive) and the inhibition of aggregation [2] is reported as 0.3% (inactive). The nuclei count [2] was 92.3%, the inhibition [3] was -138% (inactive) and the nuclei count [3] was 118%. For the same compound, the fluorescence slope [4] was -0.455 (inactive), the NADPH fluorescence slope [5] was 4.9e-06 (inactive) and the slope [6] was 0.00695 (inactive). The inhibition [7] was 2.51% (inactive) and the inhibition [8] was 22.9% (inactive).
In the case of `O=C(C1COc2ccccc2O1)N1CCCC1` (stereo unspecified), the cell count [1] is reported as 283, the inhibition [1] is reported as -8.4% (inactive) and the inhibition of aggregation [2] is reported as 32.8% (active). For the same compound, the nuclei count [2] was 83.7%, the inhibition [3] was -72.5% (inactive) and the nuclei count [3] was 99.2%. For the same compound, the fluorescence slope [4] was -0.332 (inactive), the NADPH fluorescence slope [5] was 1.7e-05 (inactive) and the slope [6] was 0.0093 (inactive). For the same compound, the inhibition [7] was -11.4% (inactive) and the inhibition [8] was 3.67% (inactive).
For `COc1ccc(S(=O)(=O)Nc2cccc(C)n2)c2ccccc12`, the cell count [1] was 713, the inhibition [1] was 6.1% (inactive) and the inhibition of aggregation [2] was -1.6% (inactive). The nuclei count [2] was 76.3%, the inhibition [3] was 41.3% (inactive) and the nuclei count [3] was 92.3%. For the same compound, the fluorescence slope [4] was -0.528 (inactive), the NADPH fluorescence slope [5] was 2.4e-05 (inactive) and the slope [6] was 0.00605 (inactive). The inhibition [7] was -6.27% (inactive) and the inhibition [8] was 0.733% (inactive).
In the case of `Cc1nc2c(-c3ccccc3)c(C)[nH]n2c(=O)c1Cl`, the cell count [1] is reported as 277, the inhibition [1] is reported as -8.3% (inactive) and the inhibition of aggregation [2] is reported as 2.3% (inactive). The nuclei count [2] was 109%, the inhibition [3] was -5.5% (inactive) and the nuclei count [3] was 84.2%. For the same compound, the fluorescence slope [4] was -0.485 (inactive), the NADPH fluorescence slope [5] was 3e-05 (inactive) and the slope [6] was 0.00434 (inactive). The outcome [9] was “inactive”, the inhibition [7] was -11.4% (inactive) and the inhibition [8] was -22.1% (inactive).
With `CCCc1cc(=O)oc2cc(C)cc(OC(=O)c3ccco3)c12` the cell count [1] was 298, the inhibition [1] was -9% (inactive) and the inhibition of aggregation [2] was 14.4% (inactive). For the same compound, the nuclei count [2] was 86%, the inhibition [3] was -170% (inactive) and the nuclei count [3] was 108%. The fluorescence slope [4] was -0.399 (inactive), the NADPH fluorescence slope [5] was -3.5e-05 (inactive) and the slope [6] was 0.00456 (inactive). The outcome [9] was “inactive”, the inhibition [7] was -12.5% (inactive) and the inhibition [8] was -18.4% (inactive).
With `O=C(CCCn1c(=S)[nH]c2cc3c(cc2c1=O)OCO3)N1CCN(c2ccccc2F)CC1` the cell count [1] was 402, the inhibition [1] was -9.1% (inactive) and the inhibition of aggregation [2] was -7.6% (inactive). For the same compound, the nuclei count [2] was 99.5%, the inhibition [3] was 0.1% (inactive) and the nuclei count [3] was 112%. For the same compound, the fluorescence slope [4] was -0.501 (inactive), the NADPH fluorescence slope [5] was -4.7e-05 (inactive) and the slope [6] was 0.00637 (inactive). The inhibition [7] was 8.7% (inactive) and the inhibition [8] was -6.98% (inactive).
For `CC(=O)N1CCc2cc(S(=O)(=O)NCCC(=O)Nc3cc(C)cc(C)c3)ccc21`, the cell count [1] was 611, the inhibition [1] was -11.5% (inactive) and the inhibition of aggregation [2] was 15.1% (inactive). The nuclei count [2] was 97.8%, the inhibition [3] was 25.9% (inactive) and the nuclei count [3] was 98%. The fluorescence slope [4] was -0.399 (inactive), the NADPH fluorescence slope [5] was -8.9e-05 (inactive) and the slope [6] was 0.00432 (inactive). The outcome [9] was “inactive”, the inhibition [7] was 12.9% (inactive) and the inhibition [8] was 12.5% (inactive).
